Results on 43 molecules are retold here after PubChem BioAssay AID588724 (Johns Hopkins Ion Channel Center, 2011).

Several values for one entry are separate records, joined by “and”; a condition that tells them apart may be missing. Equal entries are not always repeated. Activity calls are given as the source filed them.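 The calls were made as follows: active = blocks the KCNK9 potassium channel at some tested dose and a concentration-response curve can be fitted; inactive = no blocking at any dose, or no curve could be fitted.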

This assay addresses Potassium channel subfamily K member 9 (Homo sapiens) (UniProt Q9NPC2). Nature of the assay: blockers of TASK3 potassium channel KCNK9 – cell-based, round III, SAR follow-up (AID 588724). To be noted: HEK293-KCNK9, FluxOR thallium flux fluorescence; for normalised flux ratio, lower = inhibition: at 30 µM (top of the series). A digest of the protocol:
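Times: 90 min dye, 20 min compound, RT, dark / Test system: stable KCNK9-expressing HEK293 cells / Also added: thallium/potassium stimulus, 5x stock of 25 mM K2SO4 plus 7 mM Tl2SO4 / Technique: FluxOR thallium-sensitive dye fluorescence, 10 s baseline, 110 s post-stimulus recording / Repeats: replicates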

Potassium channel subfamily K member 9 (Homo sapiens), sequence (Q9NPC2 whole entry, looked up): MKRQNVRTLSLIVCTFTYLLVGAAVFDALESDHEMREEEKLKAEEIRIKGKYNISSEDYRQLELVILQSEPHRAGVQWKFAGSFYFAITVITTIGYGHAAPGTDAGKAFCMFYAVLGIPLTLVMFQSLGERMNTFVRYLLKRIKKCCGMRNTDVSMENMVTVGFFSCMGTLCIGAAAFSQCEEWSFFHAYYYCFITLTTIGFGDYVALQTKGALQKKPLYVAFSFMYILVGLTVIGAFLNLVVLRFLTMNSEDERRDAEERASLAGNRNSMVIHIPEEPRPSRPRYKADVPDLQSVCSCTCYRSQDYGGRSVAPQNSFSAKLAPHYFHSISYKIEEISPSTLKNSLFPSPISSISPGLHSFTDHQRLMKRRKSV

As to `CC(C1CC2CCC1C2)n1c(SCC(=O)c2ccc(Cl)c(Cl)c2)nnc1-c1ccco1` (stereo not drawn), the IC50 was 7770 nM.

Turning to `S=c1[nH]nc(-c2ccco2)n1C1CC2CCC1C2` (stereo not drawn), the “normalised flux ratio, lower = inhibition” value was “inactive”. The same measure, in the same setting: the entry for `S=c1[nH]nc(-c2ccco2)n1CC1CC2CCC1C2` (stereo not drawn) is “inactive”.

On to `CC(C1CC2CCC1C2)n1c(-c2cccs2)n[nH]c1=S` (stereo not drawn), for which the IC50 is 110 nM. Same read-out and setting: the figure for `CC(C1CC2CCC1C2)n1c(-c2ccccn2)n[nH]c1=S` (stereo not drawn) is 2370 nM. `CC(C1CC2CCC1C2)n1c(-c2cccn2C)n[nH]c1=S` (stereo not drawn): the IC50 was 1390 nM.

For `COc1ccc(C(=O)CSc2nnc(-c3ccco3)n2C(C)C2CC3CCC2C3)cc1` (stereo not drawn), the IC50 was 9140 nM. The same measure, in the same setting: the figure for `CC(C1CC2CCC1C2)n1c(SCC(=O)c2ccccc2)nnc1-c1ccco1` (stereo not drawn) is 5210 nM. Turning to `CC(C1CC2CCC1C2)n1c(-c2ccc(N(C)C)cc2)n[nH]c1=S` (stereo not drawn), the “normalised flux ratio, lower = inhibition” value is “inactive”.

Turning to `CSc1nnc(-c2ccco2)n1C(C)C1CC2CCC1C2` (stereo not drawn), the IC50 is 21400 nM. On the same count and under the same terms, the figure for `CC(C1CC2CCC1C2)n1c(-c2ccco2)n[nH]c1=S` (stereo not drawn) is 150 nM and 290 nM; for `COc1cccc(C(=O)CSc2nnc(-c3ccco3)n2C(C)C2CC3CCC2C3)c1` (stereo not drawn) it is 4650 nM; for `CC(C1CC2CCC1C2)n1c(SCC#N)nnc1-c1cccs1` (stereo not drawn) it is 17700 nM.

As for `CC(C1CC2CCC1C2)n1c(-c2cccc(F)c2)n[nH]c1=S` (stereo not drawn), the half-maximal inhibitory concentration (IC50) is 134 nM. Same read-out and setting: the figure for `COc1ccc(C(=O)CSc2nnc(-c3ccco3)n2C(C)C2CC3CCC2C3)cc1OC` (stereo not drawn) is 1840 nM; for `CC(C1CC2CCC1C2)n1c(SCc2ccccc2)nnc1-c1ccco1` (stereo not drawn) it is 1390 nM; for `CC(C1CCCCC1)n1c(-c2ccco2)n[nH]c1=S` (stereo not drawn) it is 3580 nM. Still for that read-out and setting: the figure for `COc1cc(OC)cc(-c2n[nH]c(=S)n2C(C)C2CC3CCC2C3)c1` (stereo not drawn) is 1030 nM; for `CC(C1CC2CCC1C2)n1c(-c2cccc(N(C)C)c2)n[nH]c1=S` (stereo not drawn) it is 2270 nM. The same measure, in the same setting: the figure for `CC(C1CC2CCC1C2)n1c(SCC(=O)c2ccc3c(c2)OCO3)nnc1-c1ccco1` (stereo not drawn) is 1600 nM; for `C[C@@H](C1CCCCC1)n1c(-c2ccco2)n[nH]c1=S` it is 9410 nM. As to `CC(C1CC2CCC1C2)n1c(-c2ccco2)n[nH]c1=O` (stereo not drawn), the “normalised flux ratio, lower = inhibition” value is “inactive”. For the molecule `COc1ccc(CCSc2nnc(-c3ccco3)n2C(C)C2CC3CCC2C3)cc1OC` (stereo not drawn), the half-inhibitory concentration (IC50) was 2240 nM. With `CC(c1cccc2ccccc12)n1c(-c2ccco2)n[nH]c1=S` (stereo not drawn), the “normalised flux ratio, lower = inhibition” value is “inactive”. With `COc1cccc(-c2n[nH]c(=S)n2C(C)C2CC3CCC2C3)c1OC` (stereo not drawn), the IC50 was 2360 nM.

Take `CC(C1CC2CCC1C2)n1c(-c2cccnc2)n[nH]c1=S` (stereo not drawn): the “normalised flux ratio, lower = inhibition” value was “inactive”. For `CC(C1CC2CCC1C2)n1c(-c2ccco2)nnc1C(F)(F)F` (stereo not drawn), the IC50 is 16400 nM.

Consider `COc1cccc(-c2nnc(S(C)(=O)=O)n2C(C)C2CC3CCC2C3)c1` (stereo not drawn), for which the IC50 is 18000 nM. Same read-out and setting: the figure for `CC(C1CC2CCC1C2)n1c(SC(F)F)nnc1-c1ccco1` (stereo not drawn) is 8460 nM; for `C[C@H](C1CCCCC1)n1c(-c2ccco2)n[nH]c1=S` it is 187 nM.

`CC(CCC1CCCC1)n1c(-c2ccco2)n[nH]c1=S` (stereo not drawn): the IC50 is 907 nM.

Turning to `COc1cccc(Cc2n[nH]c(=S)n2C(C)C2CC3CCC2C3)c1` (stereo not drawn), the IC50 is 2570 nM. On the same count and under the same terms, the figure for `CC(NC(=O)c1ccco1)C1CC2CCC1C2` (stereo not drawn) is 13400 nM. As for `CC(C)c1ccccc1C(=O)Nc1cccc(NC(=O)c2ccccc2OC(F)(F)F)c1`, the IC50 is 732 nM.

Turning to `COc1ccccc1C(=O)Nc1cc(NC(=O)c2ccccc2C(C)C)ccc1F`, the “normalised flux ratio, lower = inhibition” value was “inactive”.

As to `CC(C1C2CCC1CC2)n1c(-c2ccco2)n[nH]c1=S` (stereo not drawn), the IC50 is 1170 nM. As for `CC(C1CC2CCC1C2)n1c(-c2ccncc2)n[nH]c1=S` (stereo not drawn), the “normalised flux ratio, lower = inhibition” value is “inactive”. Take `CC(CC1CC2CCC1C2)n1c(-c2ccco2)n[nH]c1=S` (stereo not drawn): the IC50 is 292 nM. The same measure, in the same setting: the figure for `COc1ccccc1C(=O)Nc1cccc(NC(=O)c2cccc3ccccc23)c1` is 236 nM; for `CC(C)Oc1ccccc1C(=O)Nc1cccc(NC(=O)c2ccccc2OC(F)(F)F)c1` it is 65.1 nM; for `CC(C1CC2CCC1C2)N(C)C(=O)c1ccco1` (stereo not drawn) it is 361 nM. On the same count and under the same terms, the figure for `CC(C1CC2CCC1C2)n1cnnc1-c1ccco1` (stereo not drawn) is 1700 nM. As for `CC(C1CC2CCC1C2)n1c(-c2ccccc2F)n[nH]c1=S` (stereo not drawn), the IC50 is 109 nM.
